Square brackets hold non-standard residues; d marks the D form. Peptide text beside a SMILES is read from it. pT = C[C@@H](OP(=O)(O)O)[C@H](N)C(=O)O; pS = N[C@@H](COP(=O)(O)O)C(=O)O
Columns and labels:
[1] = tested on: polo-box domain (PBD) of polo-like kinase 1 (Plk1), wild-type (His6-PBD345-603 WT); assay: fluorescence-based thermal stability; type: binding, human; settings: for Thermal shift, Δ: difference between wild-type and Y417A/Y421A thermal shifts
Procedure, shortened: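 Fluorescence-based thermal stability screen of phosphorylated test peptides derived from PBIP1 and TCERG1, run in parallel on wild-type Plk1 polo-box domain and on the Y417A/Y421A double mutant. The mutant was designed to weaken binding at the hydrophobic pocket, so the wild-type-minus-mutant shift reports pocket involvement.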

[2] = target: polo-box domain (PBD) of Plk1, His6-PBD345-603 (Homo sapiens, UniProt P53350); assay: isothermal titration calorimetry; type: binding
[3] = tested on: PBD of human Plk1 (GPLGSPEF-PBD371-594); assay: X-ray crystal structure of peptide in complex with PBD; type: binding; settings: crystal structures 3P36 (DPPLHSpTA), 3P37 (FDPPLHSpTA), 3Q1I (FMPPPMSpSM)

polo-box domain (PBD) of Plk1, His6-PBD345-603, sequence (P53350 345-603): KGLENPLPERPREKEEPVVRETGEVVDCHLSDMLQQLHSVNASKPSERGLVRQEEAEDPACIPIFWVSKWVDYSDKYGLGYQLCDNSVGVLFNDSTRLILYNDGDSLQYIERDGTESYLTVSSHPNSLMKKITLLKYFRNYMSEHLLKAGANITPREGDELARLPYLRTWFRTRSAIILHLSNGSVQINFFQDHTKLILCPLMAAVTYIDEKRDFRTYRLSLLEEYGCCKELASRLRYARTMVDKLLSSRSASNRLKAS

Structure (SMILES): CC(=O)N[C@@H](C)C(=O)N[C@@H](CC(=O)O)C(=O)N1CCC[C@H]1C(=O)N1CCC[C@H]1C(=O)N[C@@H](CC(C)C)C(=O)N[C@@H](Cc1c[nH]cn1)C(=O)N[C@@H](CO)C(=O)N[C@H](C(=O)N[C@@H](C)C(N)=O)[C@@H](C)OP(=O)(O)O [ADPPLHSpTA] (Ac-ADPPLHS[pT]A-NH2)
- Thermal shift, Δ [1]: −0.2 °C
- Kd [2]: 1320 nM

Structure (SMILES): CC(=O)N[C@@H](CC(=O)O)C(=O)N1CCC[C@H]1C(=O)N1CCC[C@H]1C(=O)N[C@@H](CC(C)C)C(=O)N[C@@H](Cc1c[nH]cn1)C(=O)N[C@@H](CO)C(=O)N[C@H](C(=O)N[C@@H](C)C(N)=O)[C@@H](C)OP(=O)(O)O [DPPLHSpTA] (Ac-DPPLHS[pT]A-NH2)
- Thermal shift, Δ [1]: −0.4 °C
- Kd [2]: 2140 nM

Structure (SMILES): CC(=O)N[C@@H](Cc1ccccc1)C(=O)N[C@@H](CC(=O)O)C(=O)N1CCC[C@H]1C(=O)N1CCC[C@H]1C(=O)N[C@@H](CC(C)C)C(=O)N[C@@H](Cc1c[nH]cn1)C(=O)N[C@@H](CO)C(=O)N[C@H](C(=O)N[C@@H](C)C(N)=O)[C@@H](C)OP(=O)(O)O [FDPPLHSpTA] (Ac-FDPPLHS[pT]A-NH2)
- Thermal shift, Δ [1]: 4.3 °C
- difference in thermal shifts between wild-type and mutant protein (in words) ([1]; wild-type PBD versus Y417A/Y421A mutant): significant difference in thermal shifts
- Kd [2]: 250 nM
- affinity by ITC (in words) ([2]; ITC, 25 °C, compared with peptides without Phe71): increased affinity

Structure (SMILES): CSCC[C@H](NC(=O)[C@H](COP(=O)(O)O)NC(=O)[C@H](CO)NC(=O)[C@H](CCSC)NC(=O)[C@@H]1CCCN1C(=O)[C@@H]1CCCN1C(=O)[C@@H]1CCCN1C(=O)[C@H](CCSC)NC(=O)[C@H](Cc1ccccc1)NC(C)=O)C(N)=O [FMPPPMSpSM] (Ac-FMPPPMS[pS]M-NH2)
- Thermal shift, Δ [1]: 0.0 °C
- Kd [2]: 515000 nM
- hydrophobic pocket binding in crystal structure (in words) [3]: lack of hydrophobic pocket binding
